Holding throughout (details): in vivo
A short description of data set [1]: Drug uptake in human UM-UC-3 cells xenografted in SCID mouse at 50 uCi, iv administered at 24 hrs post imaging and measured at 24 to 72 post injection by PET imaging analysis. It counts as ADME, organism-based, UMUC3. The procedure, abridged:
(§1)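 SCID mice (3/group) with UMUC3 tumors first given 18F-FDG (50 µCi) and imaged at 110 min. At 24 h later, 124I-labelled agent given i.v. (50, 25 or 15 µCi); microPET at 24, 48, 72 h post-injection, same bed position. Injected dose checked by well gamma counter, within ±5%.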

Data set [2] in a line: Drug uptake in human UM-UC-3 cells xenografted in SCID mouse at 15 uCi, iv measured at 24 to 72 post injection by PET imaging analysis. It counts as ADME, organism-based, UMUC3. The gist of the method: as §1
The nature of data set [3]: Drug uptake in human UM-UC-3 cells xenografted in SCID mouse at 50 uCi, iv measured at 110 min post injection by PET imaging analysis. A general note: Xenograft models place foreign cells or tissue in a host animal.

Regarding `CCC1=C(C)c2cc3[nH]c(cc4nc(c5c6[nH]c(cc1n2)c(C)c6C(=O)C5)[C@@H](CCC(=O)NCc1cccc(C#Cc2cccc(Nc5ncnc6cc(OCCOC)c(OCCOC)cc56)c2)c1)[C@@H]4C)c(C)c3C(C)OCc1cccc([124I])c1` (stereo partly drawn), the Drug uptake entry in data set [1] and in data set [2] was “Active” each time.

`OC[C@H]1OC(O)[C@H]([18F])[C@@H](O)[C@@H]1O` (stereo partly drawn) [FLUDEOXYGLUCOSE F 18]: in data set [3], the Drug uptake result is recorded as “Not Active”.

The values above are taken from ChEMBL document CHEMBL4400542, “Epidermal Growth Factor Receptor-Targeted Multifunctional Photosensitizers for Bladder Cancer Imaging and Photodynamic Therapy” (J Med Chem, 2019).
